Laboratory results taken from ChEMBL document CHEMBL3352243, “Ligand-based virtual screening identifies a family of selective cannabinoid receptor 2 agonists” (Bioorg Med Chem, 2015).

Columns and labels:
Cannabinoid receptor 2 [1] = biological target: T1, Cannabinoid receptor 2 (Homo sapiens, UniProt P34972); experiment: Agonist activity at human CB2R expressed in CHO cells assessed as reduction in forskolin-induced cAMP accumulation by beta-galactosidase based complementation immunoassay; assay type: functional, cell-based
Procedure, shortened: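 hCB2R CHO-K1 cells plated overnight at 37 °C, 5% CO2; anti-cAMP antibody added, then compound (final 0.2% DMSO) with 20 μM forskolin for 30 min at 37 °C. Lysis/substrate 1 h, then EA detection reagent 3 h at room temperature; luminescence read and normalised to forskolin+solvent wells (100%). EC50 by 4-parameter nonlinear fit of pooled 3–4 independent experiments.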
Target sequence in this assay (P34972 whole entry): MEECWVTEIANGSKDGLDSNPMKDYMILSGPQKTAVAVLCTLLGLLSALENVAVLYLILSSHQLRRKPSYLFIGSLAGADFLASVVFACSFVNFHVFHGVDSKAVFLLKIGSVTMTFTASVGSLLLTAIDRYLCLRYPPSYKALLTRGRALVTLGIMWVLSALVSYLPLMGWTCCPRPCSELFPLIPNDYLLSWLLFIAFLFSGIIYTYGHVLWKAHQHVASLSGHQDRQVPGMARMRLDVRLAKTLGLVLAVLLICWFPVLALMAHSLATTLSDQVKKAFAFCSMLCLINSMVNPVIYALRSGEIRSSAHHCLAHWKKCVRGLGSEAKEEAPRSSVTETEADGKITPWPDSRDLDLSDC

Cannabinoid receptor 1 [2] = biological target: T2, Cannabinoid receptor 1 (Homo sapiens, UniProt P21554); experiment: Agonist activity at human CB1R expressed in CHO cells assessed as reduction in forskolin-induced cAMP accumulation by beta-galactosidase based complementation immunoassay; assay type: functional, cell-based
Procedure, shortened: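 CHO-K1 cells expressing hCB1R, 15,000 per well, incubated overnight at 37 °C, 5% CO2, then given anti-cAMP antibody. Compounds were added with 20 μM forskolin (final DMSO 0.2%) for 30 min at 37 °C. Lysis/substrate step 1 h and EA detection 3 h, both at rt in the dark, then luminescence read.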

Cannabinoid receptor 2 [3] = biological target: T1, Cannabinoid receptor 2; experiment: Displacement of [3H]WIN-55212-2 from human CB2R expressed in CHO cells; assay type: cell-based
Procedure, shortened: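 Membranes from CHO cells expressing hCB2R incubated with test compound and tritiated WIN-55212 (0.8 nM), 2 h, 37 °C. Non-specific binding defined with 5 μM WIN-55212. Scintillation counting of bound ligand; Ki via Cheng–Prusoff with radioligand Kd; duplicate.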
Target sequence in this assay (P34972 whole entry): as above

Cannabinoid receptor 1 [4] = biological target: T2, Cannabinoid receptor 1; experiment: Displacement of [3H]CP55940 from human CB1R expressed in CHO cells; assay type: cell-based
Procedure, shortened: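 Membranes from CHO cells expressing hCB1R incubated with test compound and [3H]CP 55,940 (0.5 nM) for 2 h at 37 °C. Non-specific binding defined with 10 μM WIN-55212. Bound radioligand measured by scintillation counting. Ki from Cheng–Prusoff using radioligand Kd; run in duplicate.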

Liver = experiment: Half life in mouse liver microsomes in presence of NADPH by LC-MS/MS method; assay type: ADME
Procedure, shortened: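 Mouse liver microsomes incubated with compound at 37 °C with NADPH. Reactions stopped with methanol containing internal standard, centrifuged, supernatant analysed by LC–MS/MS.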

Cannabinoid receptor 2 [5] = biological target: T1, Cannabinoid receptor 2; experiment: Agonist activity at human CB2R expressed in CHO cells assessed as reduction in forskolin-induced cAMP accumulation at 3 uM by beta-galactosidase based complementation immunoassay; assay type: functional, cell-based; parameters: reference not given here
Procedure, shortened: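 CHO-K1 cells expressing hCB2R, 15,000 per well, incubated overnight at 37 °C, 5% CO2, then anti-cAMP antibody added. Test agent at single concentration with 20 μM forskolin (0.2% DMSO final), 30 min at 37 °C. Lysis/substrate 1 h, then EA reagent 3 h, both at rt in the dark; luminescence read and expressed as % of forskolin+solvent control wells.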
Target sequence in this assay (P34972 whole entry): as above

Cannabinoid receptor 2 [6] = biological target: T1, Cannabinoid receptor 2; experiment: Agonist activity at human CB2R expressed in CHO cells assessed as reduction in forskolin-induced cAMP accumulation at 1 uM by beta-galactosidase based complementation immunoassay; parameters: reference not given here
Target sequence in this assay (P34972 whole entry, looked up): as the sequence (P34972 whole entry) above

T2 sequence (P21554 whole entry): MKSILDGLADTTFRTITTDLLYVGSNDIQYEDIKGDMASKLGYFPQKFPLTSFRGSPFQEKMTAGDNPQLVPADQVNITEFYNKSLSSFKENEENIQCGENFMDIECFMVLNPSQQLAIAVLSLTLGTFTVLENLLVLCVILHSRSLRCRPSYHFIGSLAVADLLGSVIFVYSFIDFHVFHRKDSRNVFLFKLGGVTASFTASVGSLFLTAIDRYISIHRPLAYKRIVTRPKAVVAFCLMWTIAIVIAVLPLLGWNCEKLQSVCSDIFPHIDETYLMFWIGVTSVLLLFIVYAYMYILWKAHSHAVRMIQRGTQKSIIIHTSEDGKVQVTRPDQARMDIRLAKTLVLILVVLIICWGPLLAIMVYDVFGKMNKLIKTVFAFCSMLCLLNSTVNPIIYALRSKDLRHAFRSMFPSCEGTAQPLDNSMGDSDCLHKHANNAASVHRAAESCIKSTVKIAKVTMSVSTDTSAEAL

## FC(F)(F)c1ccccc1CSc1nnc2c(n1)[nH]c1ccccc12
Cannabinoid receptor 2 [1]
  EC50: > 3000 nM

## N#Cc1ccccc1C[S+]([O-])c1nnc2c(n1)[nH]c1ccccc12 (configuration not stated)
Cannabinoid receptor 2 [1]
  EC50: 3550 nM

## N#Cc1ccccc1CSc1nnc2c(n1)[nH]c1cccc(Br)c12
Cannabinoid receptor 2 [1]
  EC50: 39 nM
Cannabinoid receptor 1 [2]
  EC50: 20000 nM
Cannabinoid receptor 2 [3]
  Ki: 22.5 nM
Cannabinoid receptor 1 [4]
  Ki: 3200 nM
Liver
  t1/2: 5 min

## Cc1ccc(-c2cccc3[nH]c4nc(SCc5ccccc5C#N)nnc4c23)cc1
Cannabinoid receptor 2 [1]
  EC50: > 3000 nM

## N#Cc1ccccc1CSc1nnc2c3ccccc3n(S(=O)(=O)c3ccccc3[N+](=O)[O-])c2n1
Cannabinoid receptor 2 [1]
  EC50: > 3000 nM

## CCCCSc1nnc2c(n1)OC(CC)Nc1ccccc1-2 (configuration not stated)
Cannabinoid receptor 2 [5]
  Activity: 44.3%
Cannabinoid receptor 2 [6]
  Activity: 47.8%

## Fc1ccccc1CSc1nnc2c3ccccc3n(Cc3ccccc3)c2n1
Cannabinoid receptor 2 [1]
  EC50: 850 nM
Cannabinoid receptor 2 [3]
  Ki: 215 nM
Cannabinoid receptor 1 [4]
  Ki: 275 nM

## CCCCCCSC1=C(C#N)C(c2ccc(Cl)cc2)NC(=O)N1 (configuration not stated)
Cannabinoid receptor 2 [5]
  Activity: 138%
Cannabinoid receptor 2 [6]
  Activity: 108%

## Fc1cccc(F)c1CSc1nnc2c(n1)[nH]c1ccccc12
Cannabinoid receptor 2 [1]
  EC50: > 3000 nM

## Fc1ccc(CSc2nnc3c(n2)[nH]c2ccccc23)cc1
Cannabinoid receptor 2 [1]
  EC50: > 3000 nM

## N#Cc1ccccc1CSc1nnc2c3ccccc3n(S(=O)(=O)c3ccccc3)c2n1
Cannabinoid receptor 2 [1]
  EC50: 76 nM
Liver
  t1/2: < 5 min

## N#Cc1ccccc1CSc1nnc2c(n1)[nH]c1cccc(C3CC3)c12
Cannabinoid receptor 2 [1]
  EC50: 231 nM

## CCOC(=O)c1ccccc1CSc1nnc2c(n1)[nH]c1ccccc12
Cannabinoid receptor 2 [1]
  EC50: > 3000 nM

## C=CCn1c(SCCCC)nc2sc3c(c2c1=O)CC(C)(C)OC3
Cannabinoid receptor 2 [5]
  Activity: 36.7%
Cannabinoid receptor 2 [6]
  Activity: 76.3%

## Cc1ccccc1-c1cccc2[nH]c3nc(SCc4ccccc4C#N)nnc3c12
Cannabinoid receptor 2 [1]
  EC50: 4300 nM

## c1ccc(CSc2nnc3c(n2)[nH]c2ccccc23)cc1
Cannabinoid receptor 2 [1]
  EC50: 10000 nM
Cannabinoid receptor 1 [2]
  EC50: > 30000 nM

## Cc1ccc(S(=O)(=O)n2c3ccccc3c3nnc(SCc4ccccc4C#N)nc32)cc1
Cannabinoid receptor 2 [1]
  EC50: > 3000 nM

## CCCCCCSC1=C(C#N)C(c2cccc(Cl)c2)NC(=O)N1 (configuration not stated)
Cannabinoid receptor 2 [5]
  Activity: 117%
Cannabinoid receptor 2 [6]
  Activity: 105%

## CCCCCCSC1=C(C#N)C(c2ccccc2Cl)NC(=O)N1 (configuration not stated)
Cannabinoid receptor 2 [5]
  Activity: 119%
Cannabinoid receptor 2 [6]
  Activity: 98.2%

## N#Cc1cccc(CSc2nnc3c(n2)[nH]c2ccccc23)c1
Cannabinoid receptor 2 [1]
  EC50: 6450 nM
Cannabinoid receptor 1 [2]
  EC50: > 30000 nM

## Cn1c2ccccc2c2nnc(SCc3ccccc3C#N)nc21
Cannabinoid receptor 2 [1]
  EC50: > 3000 nM

## O=C(O)c1ccccc1CSc1nnc2c(n1)[nH]c1ccccc12
Cannabinoid receptor 2 [1]
  EC50: 2180 nM

## CCC1(C)Cc2c(sc3nc(SCCC(C)C)nc(N)c23)CO1 (configuration not stated)
Cannabinoid receptor 2 [5]
  Activity: 98.4%
Cannabinoid receptor 2 [6]
  Activity: 111%

## N#Cc1ccccc1CSc1nnc2c3ccccc3n(C(=O)c3cccc(C(F)(F)F)c3)c2n1
Cannabinoid receptor 2 [1]
  EC50: 27 nM

## Clc1ccccc1CSc1nnc2c(n1)[nH]c1ccccc12
Cannabinoid receptor 2 [1]
  EC50: > 3000 nM

## N#Cc1ccccc1CSc1nnc2c3ccccc3n(C(=O)C3CC3)c2n1
Cannabinoid receptor 2 [1]
  EC50: 181 nM
Liver
  t1/2: < 5 min

## N#Cc1ccccc1CSc1nnc2c3ccccc3n(Cc3ccccc3)c2n1
Cannabinoid receptor 2 [1]
  EC50: 214 nM
Cannabinoid receptor 1 [2]
  EC50: 1550 nM
Cannabinoid receptor 2 [3]
  Ki: 11 nM
Cannabinoid receptor 1 [4]
  Ki: 61 nM
Liver
  t1/2: < 5 min

## CC(C)CCSc1nc(N)c2c3c(sc2n1)COC(C)(C)C3
Cannabinoid receptor 2 [5]
  Activity: 85.3%
Cannabinoid receptor 2 [6]
  Activity: 76.7%

## COc1ccc(C(=O)n2c3ccccc3c3nnc(SCc4ccccc4C#N)nc32)cc1OC
Cannabinoid receptor 2 [1]
  EC50: 160 nM

## N#Cc1ccccc1CSc1nnc2c3ccccc3n(C(=O)OCc3ccccc3)c2n1
Cannabinoid receptor 2 [1]
  EC50: > 3000 nM

## N#Cc1ccccc1CSc1nnc2c(n1)[nH]c1cc(Br)ccc12
Cannabinoid receptor 2 [1]
  EC50: > 3000 nM

## N#Cc1ccccc1CSc1nnc2c3ccccc3n(Cc3ccccc3[N+](=O)[O-])c2n1
Cannabinoid receptor 2 [1]
  EC50: 53 nM
Cannabinoid receptor 1 [2]
  EC50: > 30000 nM
Cannabinoid receptor 2 [3]
  Ki: 290 nM
Cannabinoid receptor 1 [4]
  Ki: > 60000 nM

## CN(C)c1ccc(C(=O)n2c3ccccc3c3nnc(SCc4ccccc4C#N)nc32)cc1
Cannabinoid receptor 2 [1]
  EC50: > 3000 nM

## CCCCCCSC1=C(C#N)C(c2cccc([N+](=O)[O-])c2)NC(=O)N1 (configuration not stated)
Cannabinoid receptor 2 [5]
  Activity: 39.9%
Cannabinoid receptor 2 [6]
  Activity: 63.2%

## Clc1ccc(CSc2nnc3c(n2)[nH]c2ccccc23)cc1
Cannabinoid receptor 2 [1]
  EC50: > 3000 nM

## Clc1cccc(CSc2nnc3c(n2)[nH]c2ccccc23)c1
Cannabinoid receptor 2 [1]
  EC50: > 3000 nM

## CCCCSc1nnc(-c2ccccc2N)c(O)n1
Cannabinoid receptor 2 [5]
  Activity: 61.6%
Cannabinoid receptor 2 [6]
  Activity: 93.5%

## O=C(c1ccccc1)n1c2ccccc2c2nnc(SCc3ccccc3[N+](=O)[O-])nc21
Cannabinoid receptor 2 [1]
  EC50: 75 nM
Cannabinoid receptor 2 [3]
  Ki: 235 nM
Cannabinoid receptor 1 [4]
  Ki: > 60000 nM

## c1ccc2c(c1)[nH]c1nc(SCC3CCCCC3)nnc12
Cannabinoid receptor 2 [1]
  EC50: > 3000 nM

## CCCCCCCC1C(=O)NC(=S)N(c2ccccc2)C1=O (configuration not stated)
Cannabinoid receptor 2 [5]
  Activity: 98.1%
Cannabinoid receptor 2 [6]
  Activity: 111%

## N#Cc1ccccc1CSc1nnc2c3ccccc3n(C(=O)C3CCCC3)c2n1
Cannabinoid receptor 2 [1]
  EC50: 49 nM
Cannabinoid receptor 2 [3]
  Ki: 320 nM
Cannabinoid receptor 1 [4]
  Ki: > 60000 nM

## CCCCCSc1nnc2c(n1)[nH]c1ccccc12
Cannabinoid receptor 2 [5]
  Activity: 73.1%
Cannabinoid receptor 2 [6]
  Activity: 86.2%

## N#Cc1ccccc1CSc1nnc2c(n1)[nH]c1cccc(-c3ccsc3)c12
Cannabinoid receptor 2 [1]
  EC50: 1760 nM

## N#Cc1ccccc1CSc1nnc2c3ccccc3n(CC3CC3)c2n1
Cannabinoid receptor 2 [1]
  EC50: 144 nM
Liver
  t1/2: < 5 min

## N#Cc1ccccc1CSc1nnc2c3ccccc3n(C(=O)c3ccc(F)cc3)c2n1
Cannabinoid receptor 2 [1]
  EC50: 57 nM

## CCn1c2ccccc2c2nnc(SCc3ccccc3C#N)nc21
Cannabinoid receptor 2 [1]
  EC50: 674 nM

## N#Cc1ccccc1CSc1nnc2c(n1)[nH]c1c(Br)cccc12
Cannabinoid receptor 2 [1]
  EC50: > 3000 nM

## FC(F)(F)Oc1ccccc1CSc1nnc2c(n1)[nH]c1ccccc12
Cannabinoid receptor 2 [1]
  EC50: > 3000 nM

## Fc1ccccc1CSc1nnc2c(n1)[nH]c1ccccc12
Cannabinoid receptor 2 [1]
  EC50: > 3000 nM

## N#Cc1ccccc1CSc1nnc2c3ccccc3n(C(=O)C3CCCCC3)c2n1
Cannabinoid receptor 2 [1]
  EC50: 32 nM
Cannabinoid receptor 2 [3]
  Ki: 30 nM
Cannabinoid receptor 1 [4]
  Ki: > 60000 nM

## CCCCn1c2ccccc2c2nnc(SCc3ccccc3C#N)nc21
Cannabinoid receptor 2 [1]
  EC50: 106 nM
Liver
  t1/2: < 5 min

## N#Cc1ccccc1CSc1nnc2c3ccccc3n(C(=O)c3ccco3)c2n1
Cannabinoid receptor 2 [1]
  EC50: 46 nM
Cannabinoid receptor 2 [3]
  Ki: 490 nM
Cannabinoid receptor 1 [4]
  Ki: > 10000 nM

## CSc1nnc2c(n1)[nH]c1ccccc12
Cannabinoid receptor 2 [1]
  EC50: > 3000 nM

## CCCCCCSC1=C(C#N)C(c2ccc(F)cc2)NC(=O)N1 (configuration not stated)
Cannabinoid receptor 2 [5]
  Activity: 114%
Cannabinoid receptor 2 [6]
  Activity: 121%

## N#Cc1ccccc1CSc1nnc2c(n1)[nH]c1ccc(Br)cc12
Cannabinoid receptor 2 [1]
  EC50: > 3000 nM

## CCCCCCSc1nnc2c(n1)[nH]c1ccccc12
Cannabinoid receptor 2 [5]
  Activity: 76%
Cannabinoid receptor 2 [6]
  Activity: 102%

## O=[N+]([O-])c1ccc(CSc2nnc3c(n2)[nH]c2ccccc23)cc1
Cannabinoid receptor 2 [1]
  EC50: 617 nM

## N#Cc1ccccc1CSc1nnc2c3ccccc3n(C(=O)c3ccc(F)cc3C(F)(F)F)c2n1
Cannabinoid receptor 2 [1]
  EC50: > 3000 nM

## O=[N+]([O-])c1ccccc1CSc1nnc2c(n1)[nH]c1cccc(Br)c12
Cannabinoid receptor 2 [1]
  EC50: 37 nM

## N#Cc1ccccc1CSc1nnc2c3ccccc3n(CC3CCCCC3)c2n1
Cannabinoid receptor 2 [1]
  EC50: 270 nM
Liver
  t1/2: < 5 min

## N#Cc1ccccc1CSc1nnc2c3ccccc3n(C(=O)c3ccc(OC(F)(F)F)cc3)c2n1
Cannabinoid receptor 2 [1]
  EC50: 73 nM
Cannabinoid receptor 2 [3]
  Ki: 380 nM
Cannabinoid receptor 1 [4]
  Ki: > 60000 nM

## CCCCCSc1nnc2c3ccccc3n(C)c2n1
Cannabinoid receptor 2 [5]
  Activity: 110%
Cannabinoid receptor 2 [6]
  Activity: 129%

## CC(=O)n1c2ccccc2c2nnc(SCc3ccccc3C#N)nc21
Cannabinoid receptor 2 [1]
  EC50: > 3000 nM
